Assay results as given in ChEMBL document CHEMBL1212735, “Metronidazole resistance in Prevotella spp. and description of a new nim gene in Prevotella baroniae” (2010).
≈ marks a conversion by molar mass, not a printed value.

Columns and labels:
Type in all cases: functional
Bacteroides fragilis [1] = assay: Antimicrobial activity against Bacteroides fragilis ATCC 25285T deficient in nimI gene assessed as inhibition of growth after three consecutive subcultures on compound free medium by agar dilution method
Procedure, shortened: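 Resistance induction: bacterial suspensions were plated on supplemented brucella blood agar with rising metronidazole concentrations. Colonies from the highest concentration were tested by agar dilution. MIC was then redetermined after three consecutive subcultures on drug-free agar. Resistance counted as stable if the MIC held within ±1 dilution. Anaerobic growth at 37°C. Duplicate experiments.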

Prevotella baroniae [2] = assay: Antimicrobial activity against Prevotella baroniae LBN 427 expressing nimI gene assessed as inhibition of growth after several passages on plates containing increasing concentrations of compound by agar dilution method; settings: Segatella baroniae
Procedure, shortened: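 Induction of metronidazole resistance: bacterial suspensions inoculated onto brucella blood agar (5% sheep blood, hemin, vitamin K1) containing metronidazole at increasing concentrations, grown anaerobically at 37°C. Colonies growing at the highest concentration were retested for MIC by CLSI agar dilution on the same agar. Duplicate experiments.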

Bacteroides fragilis [3] = assay: Antimicrobial activity against Bacteroides fragilis ATCC 25285T deficient in nimI gene assessed as inhibition of growth at 48 hrs by agar dilution method
Procedure, shortened: (§1)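 Metronidazole MIC by agar dilution (CLSI M11-A7) on brucella agar with 5% sheep blood, hemin and vitamin K1. Plates were read after 48 h at 35°C under anaerobic conditions. Susceptible was MIC ≤ 4 μg/ml and resistant MIC ≥ 8 μg/ml (EUCAST). B. fragilis ATCC 25285T and B. thetaiotaomicron ATCC 29741 were run as controls. Duplicate assays.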

Prevotella nanceiensis = assay: Antimicrobial activity against slow growing colonies of Prevotella nanceiensis LBN 297 deficient in nim gene assessed as inhibition of growth at 48 hrs by agar dilution method; settings: Hoylesella nanceiensis, LBN 297, 48 h
Procedure, shortened: (§2)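 Metronidazole MIC by agar dilution per CLSI M11-A7 on brucella agar with 5% sheep blood, hemin and vitamin K1. Plates incubated anaerobically at 35°C and read at 48 h, with a second reading after a further 72 h. B. fragilis ATCC 25285T and B. thetaiotaomicron ATCC 29741 served as controls. Done in duplicate; EUCAST breakpoints applied (S ≤4, R ≥8 μg/ml).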

Prevotella baroniae [4] = assay: Antimicrobial activity against Prevotella baroniae LBN 430 expressing nim gene assessed as inhibition of growth at 48 hrs by agar dilution method; settings: Segatella baroniae, LBN 430, 48 h; procedure, shortened: as §1
Prevotella baroniae [5] = assay: Antimicrobial activity against Prevotella baroniae LBN 427 expressing nim gene assessed as inhibition of growth at 48 hrs by agar dilution method; settings: Segatella baroniae, LBN 427, 48 h; procedure, shortened: as §1
Prevotella bivia [6] = assay: Antimicrobial activity against slow growing colonies of Prevotella bivia LBP 65 deficient in nim gene assessed as inhibition of growth at 48 hrs by agar dilution method; settings: LBP 65, 48 h; procedure, shortened: as §2
Prevotella bivia [7] = assay: Antimicrobial activity against slow growing colonies of Prevotella bivia LBN 336 deficient in nim gene assessed as inhibition of growth at 48 hrs by agar dilution method; settings: LBN 336, 48 h
Procedure, shortened: (§3)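 Slowly growing colonies inside the Etest inhibition zone, seen after prolonged incubation (an additional 72 h after the 48 h reading), were subcultured without antibiotic. They were then retested for metronidazole MIC by agar dilution on supplemented brucella blood agar under anaerobic conditions.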

Prevotella bivia [8] = assay: Antimicrobial activity against slow growing colonies of Prevotella bivia LBN 343 deficient in nim gene assessed as inhibition of growth at 48 hrs by agar dilution method; settings: LBN 343, 48 h; procedure, shortened: as §3
Prevotella bivia [9] = assay: Antimicrobial activity against Prevotella bivia LBN 343 deficient in nim gene assessed as inhibition of growth at 48 hrs by agar dilution method; settings: LBN 343, 48 h
Procedure, shortened: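 Agar dilution MIC on brucella agar with 5% sheep blood, hemin and vitamin K1, following CLSI M11-A7. Plates read after 48 h at 35°C under anaerobic conditions, with B. fragilis ATCC 25285T and B. thetaiotaomicron ATCC 29741 as controls. Assays in duplicate. Isolates kept at −80°C in brucella broth with 15% glycerol. Interpretation used EUCAST breakpoints (S ≤4, R ≥8 μg/ml).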

Prevotella baroniae [10] = assay: Antimicrobial activity against Prevotella baroniae LBN 432 expressing nimI gene assessed as inhibition of growth after three consecutive subcultures on compound free medium by agar dilution method; settings: Segatella baroniae
Procedure, shortened: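 Stability of induced resistance: metronidazole-selected isolates were subcultured three consecutive times on drug-free brucella blood agar (5% sheep blood, hemin, vitamin K1) under anaerobic conditions, then MIC was redetermined by CLSI agar dilution. Resistance was called stable if the MIC held within ±1 dilution. Duplicate experiments.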

Prevotella bivia [11] = assay: Antimicrobial activity against Prevotella bivia LBN 361 deficient in nim gene assessed as inhibition of growth at 48 hrs by agar dilution method; settings: LBN 361, 48 h; procedure, shortened: as §1
Prevotella bivia [12] = assay: Antimicrobial activity against slow growing colonies of Prevotella bivia LBN 371 deficient in nim gene assessed as inhibition of growth at 48 hrs by agar dilution method; settings: LBN 371, 48 h; procedure, shortened: as §2
Prevotella bivia [13] = assay: Antimicrobial activity against slow growing colonies of Prevotella bivia LBN 467 deficient in nim gene assessed as inhibition of growth at 48 hrs by agar dilution method; settings: LBN 467, 48 h; procedure, shortened: as §2
Prevotella bivia [14] = assay: Antimicrobial activity against Prevotella bivia LBN 334 deficient in nim gene assessed as inhibition of growth at 48 hrs by agar dilution method; settings: LBN 334, 48 h; procedure, shortened: as §1
Prevotella bivia [15] = assay: Antimicrobial activity against slow growing colonies of Prevotella bivia LBN 331 deficient in nim gene assessed as inhibition of growth at 48 hrs by agar dilution method; settings: LBN 331, 48 h; procedure, shortened: as §3

Question: With `Cc1ncc([N+](=O)[O-])n1CCO` [METRONIDAZOLE] as the compound, how does the MIC (Bacteroides fragilis [1]) read?
Answer: The MIC was 128 mg/L (≈ 748 µM).

Question: What about the MIC (Prevotella baroniae [2]) of the same compound?
Answer: Its MIC is 128 mg/L (≈ 748 µM).

Question: What about the MIC (Bacteroides fragilis [3]) of the same compound?
Answer: Its MIC is 0.5 mg/L (≈ 2.92 µM).

Question: And the MIC (Prevotella nanceiensis)?
Answer: The MIC was 16 mg/L (≈ 93.5 µM).

Question: What about the MIC (Prevotella baroniae [4]) of the same compound?
Answer: The MIC was 4 mg/L (≈ 23.4 µM).

Question: What about the MIC (Prevotella baroniae [5]) of the same compound?
Answer: The MIC was 4 mg/L (≈ 23.4 µM).

Question: And the MIC (Prevotella bivia [6])?
Answer: Its MIC is 32 mg/L (≈ 187 µM).

Question: And the MIC (Prevotella bivia [7])?
Answer: The MIC was 32 mg/L (≈ 187 µM).

Question: And the MIC (Prevotella bivia [8])?
Answer: Its MIC is 16 mg/L (≈ 93.5 µM).

Question: And the MIC (Prevotella bivia [9])?
Answer: The MIC was 1 mg/L (≈ 5.84 µM).

Question: What about the MIC (Prevotella baroniae [10]) of the same compound?
Answer: Its MIC is 64 mg/L (≈ 374 µM).

Question: And the MIC (Prevotella bivia [11])?
Answer: The MIC was 2 mg/L (≈ 11.7 µM).

Question: What about the MIC (Prevotella bivia [12]) of the same compound?
Answer: Its MIC is 32 mg/L (≈ 187 µM).

Question: And the MIC (Prevotella bivia [13])?
Answer: The MIC was 32 mg/L (≈ 187 µM).

Question: And the MIC (Prevotella bivia [14])?
Answer: The MIC was 2 mg/L (≈ 11.7 µM).

Question: What about the MIC (Prevotella bivia [15]) of the same compound?
Answer: Its MIC is 16 mg/L (≈ 93.5 µM).
